The values that follow come from ChEMBL document CHEMBL5335784, “Discovery of a novel 1,3,4-oxadiazol-2-one-based NLRP3 inhibitor as a pharmacological agent to mitigate cardiac and metabolic complications in an experimental model of diet-induced metaflammation” (Eur J Med Chem, 2023).

Data set [1] concerns Rattus norvegicus. The data set can be described thus: Cardioprotective activity against high fat diet fed-induced metaflammation Wistar rat model assessed as reduction in myocardial damage by measuring reduction in plasma LDH level at 20 mg/kg/day, ip administered for 4 weeks. The class given is functional, organism-based.
The test system of data set [2] is Rattus norvegicus. The data set is described as follows: Antiinflammatory activity against high fat diet fed-induced metaflammation Wistar rat model assessed as reduction in HFD-induced metabolic alterations by measuring reduction in LDL cholesterol level in plasma at 20 mg/kg/day, ip administered for 4 weeks. The class given is functional, organism-based. The essentials:
(§1)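 Rats fed HFD or SD for 12 weeks, dosed 20 mg/kg/day i.p. in saline/2% DMSO/5% Cremophor-EL during the final 28 days. Serum obtained after sacrifice by centrifuging blood at 2000 x g, 10 min, 4 °C. Glucose read by glucometer; total, HDL and LDL cholesterol and triglycerides measured with commercial kits. n=6–7 per group.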

Data set [3] can be described thus: Effect on glyco-metabolic profile in standard diet fed Wistar rat assessed as effect on triglyceride level in plasma at 20 mg/kg/day, ip administered for 4 weeks. Particulars: in vivo, 672 h. The class given is toxicity, organism-based. Summed up:
as §1

Data set [4] deals with NACHT, LRR and PYD domains-containing protein 3 (Homo sapiens, UniProt Q96P20). The data set is described as follows: Inhibition of NLRP3 inflammasome activation in PMA-differentiated human THP-1 cells assessed as inhibition of LPS/ATP-induced IL-1 beta release pretreated for 4 hrs with LPS followed by incubation with compound for 1 hr and later treated with ATP for 1.5 hrs by ELISA. The class given is cell-based. (An ELISA detects its analyte on a solid surface through an enzyme-linked reagent.)

For data set [5], the system named is Rattus norvegicus. The data set is described as follows: Antiinflammatory activity against high fat diet fed-induced metaflammation Wistar rat model assessed as reduction in serum IL-1 beta level at 20 mg/kg/day, ip administered for 4 weeks by ELISA. The class given is functional, organism-based. The essentials:
(§2)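 Male Wistar rats on HFD or SD for 12 weeks received 20 mg/kg/day i.p. (saline, 2% DMSO, 5% Cremophor-EL) or vehicle for the last 28 days. Circulating IL-1β, TNF-α, BNP and Gal-3 quantified by ELISA in blood collected after sacrifice. n=6–7 per group.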

Data set [6] deals with Rattus norvegicus. The data set is described as follows: Inhibition of ischemia/reperfusion-induced inflammation in ischemia/reperfusion-induced myocardial injury and standard diet fed Wistar rat model assessed as decrease in cardiac IL-1 beta level at 20 mg/kg/day, ip administered for 4 weeks followed by excised heart exposed to global ischemia for 30 mins and reperfusion for 120 mins by ELISA. The class given is functional, organism-based. The essentials:
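Male Wistar rats on standard or 60% kcal fat diet for 12 weeks; last 28 days i.p. 20 mg/kg/day in saline with 2% DMSO and 5% Cremophor-EL, or vehicle. Hearts perfused by Langendorff with KH buffer at 12 ml/min, 37°C, then 40 min stabilization, 30 min global no-flow ischemia and 120 min reperfusion. Cytokines measured in LV tissue; n=6–7 per group.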

Data set [7] is described as follows: Drug metabolism in human serum assessed as half time for compound hydrolysis to 2-(5-(2-Chlorobenzyl)-2-oxo-1,3,4-oxadiazol-3(2H)-yl)acetic acid at 100 uM by RP-HPLC analysis. The class given is ADME, cell-free. Summed up:
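Compound at 100 μM final (from 10 mM DMSO stock) in human male AB serum held at 37 °C. Aliquots at intervals deproteinized with CH3CN/0.1% TFA, centrifuged, filtered and analysed by RP-HPLC against calibration standards. Pseudo-first-order t1/2 from exponential decay fit; three experiments.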

A short description of data set [8]: Effect on IL-1 beta level in standard diet fed Wistar rat serum at 20 mg/kg/day, ip administered for 4 weeks by ELISA. The class given is toxicity, organism-based. The settings on record: in vivo, 672 h. Summed up: as §2
For data set [9], the system named is Rattus norvegicus. The data set can be described thus: Antiinflammatory activity against high fat diet fed-induced metaflammation Wistar rat model assessed as reduction in HFD-induced anthropometric alterations by measuring reduction in epididymal fat deposition at 20 mg/kg/day, ip administered for 4 weeks. The class given is functional, organism-based. Summed up: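 Male Wistar rats on high-fat diet (60% kcal fat) or standard diet for 12 weeks; 20 mg/kg/day i.p. or vehicle (saline, 2% DMSO, 5% Cremophor-EL) over the last 28 days. Body weight recorded weekly. After sacrifice, abdominal, epididymal, retroperitoneal and perirenal fat, liver and heart excised and weighed. Cardiac somatic index = heart weight/body weight ×100. n=6–7 per group.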

Data set [10] is described as follows: n-Octanol/water distribution coefficient, log D of the compound at pH 7.4 measured after 4 hrs by shake flask method. The class given is physicochemical. The essentials:
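Shake-flask at room temperature between n-octanol and 50 mM phosphate buffer pH 7.4, ionic strength 0.15 M KCl. Phases were pre-saturated by 4 h shaking. Compound at about 0.1 mg/ml in buffer, shaken about 20 min with n-octanol, then centrifuged at 10000 rpm for 10 min.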

Structures are written as SMILES. Calls of active or inactive are those of the source. The rule behind the calls is not given here.

Sequence of NACHT, LRR and PYD domains-containing protein 3 (Q96P20 whole entry, the tested form may be a part): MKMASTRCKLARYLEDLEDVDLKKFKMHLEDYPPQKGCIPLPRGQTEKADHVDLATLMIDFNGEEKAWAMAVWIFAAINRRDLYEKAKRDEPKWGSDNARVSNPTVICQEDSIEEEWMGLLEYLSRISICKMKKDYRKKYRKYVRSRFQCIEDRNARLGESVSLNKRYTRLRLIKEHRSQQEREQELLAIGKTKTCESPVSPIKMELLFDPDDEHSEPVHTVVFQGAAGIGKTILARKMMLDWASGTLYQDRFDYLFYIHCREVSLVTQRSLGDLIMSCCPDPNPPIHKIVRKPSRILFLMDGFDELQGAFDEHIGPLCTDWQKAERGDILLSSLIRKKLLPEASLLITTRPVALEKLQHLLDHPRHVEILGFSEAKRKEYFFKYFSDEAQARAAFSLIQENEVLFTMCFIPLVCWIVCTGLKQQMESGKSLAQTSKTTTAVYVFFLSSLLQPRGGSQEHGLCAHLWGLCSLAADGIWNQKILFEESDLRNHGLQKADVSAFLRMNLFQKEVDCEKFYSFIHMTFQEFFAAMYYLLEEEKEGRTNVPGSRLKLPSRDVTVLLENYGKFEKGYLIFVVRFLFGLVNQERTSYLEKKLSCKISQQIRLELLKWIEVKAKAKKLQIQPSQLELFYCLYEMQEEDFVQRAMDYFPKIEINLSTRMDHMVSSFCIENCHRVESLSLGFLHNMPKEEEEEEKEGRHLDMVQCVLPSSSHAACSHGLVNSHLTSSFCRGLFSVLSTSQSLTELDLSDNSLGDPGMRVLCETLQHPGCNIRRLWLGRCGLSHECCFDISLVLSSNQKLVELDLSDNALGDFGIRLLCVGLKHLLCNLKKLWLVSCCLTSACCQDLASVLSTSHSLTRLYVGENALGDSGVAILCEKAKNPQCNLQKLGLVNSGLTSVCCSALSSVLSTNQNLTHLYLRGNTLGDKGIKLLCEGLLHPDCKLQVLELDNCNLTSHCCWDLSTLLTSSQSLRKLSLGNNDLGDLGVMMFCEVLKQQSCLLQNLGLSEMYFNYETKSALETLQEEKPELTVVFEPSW

Take `CCOC(=O)Cn1nc(Cc2ccccc2Cl)oc1=O`: the result in the data set on Rattus norvegicus [1], in the data set with Rattus norvegicus [2], with Rattus norvegicus [5] and in the data set on Rattus norvegicus [9] was Active. Also, the Activity entry in data set [3] and in [8] was “Non-Toxic” in each case. For the same compound, in data set [4], the IC50 (usually the concentration needed to halve the response being measured) was determined as 16.6 µM. For the same compound, the inhibition entry with Rattus norvegicus [6] is “Active”. Besides, the half-life (commonly the time in which the quantity being followed falls by half) at 100 µM in [7] was 4 h. For the same compound, in data set [10], the logD (in general, lipophilicity at a set pH, counting ionised and neutral species) at 4 h was 2.03.
